Measured values reported in ChEMBL document CHEMBL5303300, “EUbOPEN Chemogenomics Library - Multiplex” (2023).
Values joined by “and” are separate entries in the source; they are usually repeats but may differ in a detail not shown here. Equal entries are not always repeated.

Tested on: HEK-293T
Test: Multiplex assay against HEK293T
Type: toxicity, cell-based
Conditions: human, number of replicates 2
Procedure, shortened: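 At seeding, live cells were stained with Hoechst33342, BioTracker Green Microtubule Cytoskeleton Dye, MitoTracker Red and Annexin V Alexa Fluor 680. After compound addition they were imaged on a CQ1 microscope at 37°C and 5% CO2, and CellPathfinder machine-learning gating sorted them into Hoechst high-intensity objects or normal cells, with normal cells further split into healthy, pyknosed or fragmented nuclei and pyknosed cells into mitotic or apoptotic. Tubulin, mitochondrial-mass and membrane-permeability phenotypes are given as per cents of cells with healthy nuclei.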

[1] = 12 h, 1 µM, compound concentration 1 uM
[2] = 12 h, 10 µM, compound concentration 10 uM
[3] = 24 h, 1 µM, compound concentration 1 uM
[4] = 24 h, 10 µM, compound concentration 10 uM
[5] = 48 h, 1 µM, compound concentration 1 uM
[6] = 48 h, 10 µM, compound concentration 10 uM

CC(C)NC(=O)[C@H]1CCC[C@H]1Nc1nc(Nc2ccc(C(=O)N(C)C3CCN(C)CC3)cc2)ncc1Cl
Population Apoptotic (%) [1]: 64% and 57%
Population Fragmented Nuclei (%) [1]: 3% and 1%
Population Healthy Nuclei (%) [1]: 79% and 87%
Population Hoechst High Intensity Objects (%) [1]: 7% and 8%
Population Membrane Permeable-Phenotype (%) [1]: 4% and 2%
Population Mitochondria Different-Phenotype (%) [1]: 17% and 15%
Population Mitotic Cells (%) [1]: 35% and 42%
Population Normal (%) [1]: 92% and 91%
Population Pyknosed Nuclei (%) [1]: 16% and 10%
Population Tubulin-Different-Phenotype (%) [1]: 60% and 58%
Total Cell Count [1]: 568 and 503
Population Apoptotic (%) [2]: 47% and 56%
Population Fragmented Nuclei (%) [2]: 3% and 2%
Population Healthy Nuclei (%) [2]: 87% and 86%
Population Hoechst High Intensity Objects (%) [2]: 8% and 7%
Population Membrane Permeable-Phenotype (%) [2]: 4%
Population Mitochondria Different-Phenotype (%) [2]: 29% and 30%
Population Mitotic Cells (%) [2]: 52% and 43%
Population Normal (%) [2]: 91% and 92%
Population Pyknosed Nuclei (%) [2]: 9% and 10%
Population Tubulin-Different-Phenotype (%) [2]: 88% and 87%
Total Cell Count [2]: 520 and 480
Population Apoptotic (%) [3]: 64% and 61%
Population Fragmented Nuclei (%) [3]: 5% and 6%
Population Healthy Nuclei (%) [3]: 76% and 84%
Population Hoechst High Intensity Objects (%) [3]: 9% and 10%
Population Membrane Permeable-Phenotype (%) [3]: 2%
Population Mitochondria Different-Phenotype (%) [3]: 9% and 5%
Population Mitotic Cells (%) [3]: 35% and 38%
Population Normal (%) [3]: 90% and 89%
Population Pyknosed Nuclei (%) [3]: 17% and 8%
Population Tubulin-Different-Phenotype (%) [3]: 43% and 37%
Total Cell Count [3]: 653 and 524
Population Apoptotic (%) [4]: 52% and 54%
Population Fragmented Nuclei (%) [4]: 3% and 4%
Population Healthy Nuclei (%) [4]: 85% and 87%
Population Hoechst High Intensity Objects (%) [4]: 6% and 9%
Population Membrane Permeable-Phenotype (%) [4]: 6% and 3%
Population Mitochondria Different-Phenotype (%) [4]: 16% and 18%
Population Mitotic Cells (%) [4]: 47% and 45%
Population Normal (%) [4]: 93% and 90%
Population Pyknosed Nuclei (%) [4]: 11% and 7%
Population Tubulin-Different-Phenotype (%) [4]: 74% and 81%
Total Cell Count [4]: 514 and 516
Population Apoptotic (%) [5]: 68% and 45%
Population Fragmented Nuclei (%) [5]: 9% and 8%
Population Healthy Nuclei (%) [5]: 84% and 89%
Population Hoechst High Intensity Objects (%) [5]: 9% and 10%
Population Membrane Permeable-Phenotype (%) [5]: 3% and 1%
Population Mitochondria Different-Phenotype (%) [5]: 1% and 2%
Population Mitotic Cells (%) [5]: 31% and 54%
Population Normal (%) [5]: 90% and 89%
Population Pyknosed Nuclei (%) [5]: 5% and 2%
Population Tubulin-Different-Phenotype (%) [5]: 22% and 20%
Total Cell Count [5]: 714 and 606
Population Apoptotic (%) [6]: 47% and 53%
Population Fragmented Nuclei (%) [6]: 8% and 10%
Population Healthy Nuclei (%) [6]: 84% and 85%
Population Hoechst High Intensity Objects (%) [6]: 10% and 11%
Population Membrane Permeable-Phenotype (%) [6]: 3% and 4%
Population Mitochondria Different-Phenotype (%) [6]: 5%
Population Mitotic Cells (%) [6]: 52% and 46%
Population Normal (%) [6]: 89% and 88%
Population Pyknosed Nuclei (%) [6]: 6% and 4%
Population Tubulin-Different-Phenotype (%) [6]: 67% and 70%
Total Cell Count [6]: 617 and 637

O=C(Nc1ccnc(NC(=O)C2CC2)c1)c1c(Cl)cccc1Cl
Population Apoptotic (%) [1]: 42% and 49%
Population Fragmented Nuclei (%) [1]: 3% and 2%
Population Healthy Nuclei (%) [1]: 81% and 83%
Population Hoechst High Intensity Objects (%) [1]: 9% and 5%
Population Membrane Permeable-Phenotype (%) [1]: 3% and 7%
Population Mitochondria Different-Phenotype (%) [1]: 11% and 10%
Population Mitotic Cells (%) [1]: 57% and 50%
Population Normal (%) [1]: 90% and 94%
Population Pyknosed Nuclei (%) [1]: 15% and 14%
Population Tubulin-Different-Phenotype (%) [1]: 43% and 37%
Total Cell Count [1]: 735 and 602
Population Apoptotic (%) [2]: 55% and 57%
Population Fragmented Nuclei (%) [2]: 3% and 2%
Population Healthy Nuclei (%) [2]: 92% and 91%
Population Hoechst High Intensity Objects (%) [2]: 3%
Population Membrane Permeable-Phenotype (%) [2]: 5% and 3%
Population Mitochondria Different-Phenotype (%) [2]: 8% and 9%
Population Mitotic Cells (%) [2]: 44% and 42%
Population Normal (%) [2]: 96%
Population Pyknosed Nuclei (%) [2]: 3% and 5%
Population Tubulin-Different-Phenotype (%) [2]: 32% and 35%
Total Cell Count [2]: 713 and 727
Population Apoptotic (%) [3]: 37% and 50%
Population Fragmented Nuclei (%) [3]: 4%
Population Healthy Nuclei (%) [3]: 84% and 85%
Population Hoechst High Intensity Objects (%) [3]: 5% and 6%
Population Membrane Permeable-Phenotype (%) [3]: 4% and 3%
Population Mitochondria Different-Phenotype (%) [3]: 3%
Population Mitotic Cells (%) [3]: 62% and 50%
Population Normal (%) [3]: 94% and 93%
Population Pyknosed Nuclei (%) [3]: 10% and 9%
Population Tubulin-Different-Phenotype (%) [3]: 17% and 19%
Total Cell Count [3]: 1049 and 883
Population Apoptotic (%) [4]: 42% and 69%
Population Fragmented Nuclei (%) [4]: 3% and 5%
Population Healthy Nuclei (%) [4]: 92% and 90%
Population Hoechst High Intensity Objects (%) [4]: 4% and 3%
Population Membrane Permeable-Phenotype (%) [4]: 1%
Population Mitochondria Different-Phenotype (%) [4]: 2% and 3%
Population Mitotic Cells (%) [4]: 57% and 30%
Population Normal (%) [4]: 95% and 96%
Population Pyknosed Nuclei (%) [4]: 3% and 4%
Population Tubulin-Different-Phenotype (%) [4]: 14% and 15%
Total Cell Count [4]: 757 and 769
Population Apoptotic (%) [5]: 19% and 24%
Population Fragmented Nuclei (%) [5]: 9% and 7%
Population Healthy Nuclei (%) [5]: 85% and 87%
Population Hoechst High Intensity Objects (%) [5]: 7%
Population Membrane Permeable-Phenotype (%) [5]: 3% and 4%
Population Mitochondria Different-Phenotype (%) [5]: 0% and 1%
Population Mitotic Cells (%) [5]: 80% and 75%
Population Normal (%) [5]: 92%
Population Pyknosed Nuclei (%) [5]: 4%
Population Tubulin-Different-Phenotype (%) [5]: 10% and 11%
Total Cell Count [5]: 2441 and 1608
Population Apoptotic (%) [6]: 38% and 32%
Population Fragmented Nuclei (%) [6]: 11%
Population Healthy Nuclei (%) [6]: 86% and 85%
Population Hoechst High Intensity Objects (%) [6]: 6% and 5%
Population Membrane Permeable-Phenotype (%) [6]: 1% and 0%
Population Mitochondria Different-Phenotype (%) [6]: 2%
Population Mitotic Cells (%) [6]: 61% and 67%
Population Normal (%) [6]: 93% and 94%
Population Pyknosed Nuclei (%) [6]: 2% and 3%
Population Tubulin-Different-Phenotype (%) [6]: 8% and 7%
Total Cell Count [6]: 1085 and 965

COc1ccc(F)c(F)c1C(=O)c1cnc(NC2CCN(S(C)(=O)=O)CC2)nc1N [RG-547]
Population Apoptotic (%) [1]: 71% and 70%
Population Fragmented Nuclei (%) [1]: 1% and 3%
Population Healthy Nuclei (%) [1]: 86% and 87%
Population Hoechst High Intensity Objects (%) [1]: 8%
Population Membrane Permeable-Phenotype (%) [1]: 4%
Population Mitochondria Different-Phenotype (%) [1]: 21% and 18%
Population Mitotic Cells (%) [1]: 28% and 29%
Population Normal (%) [1]: 91%
Population Pyknosed Nuclei (%) [1]: 11% and 8%
Population Tubulin-Different-Phenotype (%) [1]: 57% and 48%
Total Cell Count [1]: 469 and 554
Population Apoptotic (%) [2]: 62% and 82%
Population Fragmented Nuclei (%) [2]: 3% and 4%
Population Healthy Nuclei (%) [2]: 91% and 86%
Population Hoechst High Intensity Objects (%) [2]: 8% and 11%
Population Membrane Permeable-Phenotype (%) [2]: 2% and 1%
Population Mitochondria Different-Phenotype (%) [2]: 24% and 33%
Population Mitotic Cells (%) [2]: 37% and 17%
Population Normal (%) [2]: 91% and 88%
Population Pyknosed Nuclei (%) [2]: 5% and 8%
Population Tubulin-Different-Phenotype (%) [2]: 59% and 65%
Total Cell Count [2]: 491 and 448
Population Apoptotic (%) [3]: 86% and 67%
Population Fragmented Nuclei (%) [3]: 3% and 5%
Population Healthy Nuclei (%) [3]: 90% and 87%
Population Hoechst High Intensity Objects (%) [3]: 5% and 7%
Population Membrane Permeable-Phenotype (%) [3]: 5% and 3%
Population Mitochondria Different-Phenotype (%) [3]: 8% and 9%
Population Mitotic Cells (%) [3]: 13% and 32%
Population Normal (%) [3]: 94% and 92%
Population Pyknosed Nuclei (%) [3]: 5% and 7%
Population Tubulin-Different-Phenotype (%) [3]: 33% and 37%
Total Cell Count [3]: 670 and 592
Population Apoptotic (%) [4]: 63% and 66%
Population Fragmented Nuclei (%) [4]: 4% and 2%
Population Healthy Nuclei (%) [4]: 89% and 87%
Population Hoechst High Intensity Objects (%) [4]: 9% and 15%
Population Membrane Permeable-Phenotype (%) [4]: 0%
Population Mitochondria Different-Phenotype (%) [4]: 42% and 37%
Population Mitotic Cells (%) [4]: 36% and 33%
Population Normal (%) [4]: 90% and 84%
Population Pyknosed Nuclei (%) [4]: 6% and 9%
Population Tubulin-Different-Phenotype (%) [4]: 63% and 61%
Total Cell Count [4]: 395 and 403
Population Apoptotic (%) [5]: 61% and 72%
Population Fragmented Nuclei (%) [5]: 11%
Population Healthy Nuclei (%) [5]: 86%
Population Hoechst High Intensity Objects (%) [5]: 5%
Population Membrane Permeable-Phenotype (%) [5]: 1% and 2%
Population Mitochondria Different-Phenotype (%) [5]: 2% and 4%
Population Mitotic Cells (%) [5]: 38% and 27%
Population Normal (%) [5]: 94%
Population Pyknosed Nuclei (%) [5]: 1%
Population Tubulin-Different-Phenotype (%) [5]: 24% and 25%
Total Cell Count [5]: 841 and 644
Population Apoptotic (%) [6]: 73% and 80%
Population Fragmented Nuclei (%) [6]: 5%
Population Healthy Nuclei (%) [6]: 89% and 84%
Population Hoechst High Intensity Objects (%) [6]: 17% and 13%
Population Membrane Permeable-Phenotype (%) [6]: 0%
Population Mitochondria Different-Phenotype (%) [6]: 50% and 55%
Population Mitotic Cells (%) [6]: 26% and 20%
Population Normal (%) [6]: 82% and 86%
Population Pyknosed Nuclei (%) [6]: 5% and 10%
Population Tubulin-Different-Phenotype (%) [6]: 67% and 65%
Total Cell Count [6]: 329 and 336
